DENV2 CPE rescue: inhibitors of DENV2 cytopathic effect, primary screen, cell-based, plate reader, single concentration; DENV2-infected cells, cytopathic effect rescue; CPE inhibition, % at 9.99 µM; 1.7% of 350,000 active; AID 651640, 2012; in the data active = CPE inhibition above about 20%, passing the limit was not always enough; tested in BHK-21 cells
SIRT5 block: SIRT5 desuccinylase inhibitors, primary screen, biochemical, fluorescence imaging, single point, set 5. NAD-dependent protein deacylase sirtuin-5, mitochondrial (Homo sapiens), Q9NXA8. Purified SirT5, succinyl-peptide AMC, trypsin-coupled fluorescence. inhibition, % at 15 µM. 1.1% of 330,000 active; in the data active = inhibition above about 15%
E-sel inducer: E-selectin induction in HUVECs, primary screen, imaging, HUVEC, immunofluorescence imaging, single point; P16581; 0.37% of 260,000 active; AID 686992, 2013; normalized: neutral wells 0, TNF-alpha wells 100; activation, % at 7.58 µM;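 active = mean E-selectin-positive cell signal at least 10% of the positive control, reached in at least 60% of replicates, without over 20% cell loss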
Target sequence (P16581 whole entry, looked up): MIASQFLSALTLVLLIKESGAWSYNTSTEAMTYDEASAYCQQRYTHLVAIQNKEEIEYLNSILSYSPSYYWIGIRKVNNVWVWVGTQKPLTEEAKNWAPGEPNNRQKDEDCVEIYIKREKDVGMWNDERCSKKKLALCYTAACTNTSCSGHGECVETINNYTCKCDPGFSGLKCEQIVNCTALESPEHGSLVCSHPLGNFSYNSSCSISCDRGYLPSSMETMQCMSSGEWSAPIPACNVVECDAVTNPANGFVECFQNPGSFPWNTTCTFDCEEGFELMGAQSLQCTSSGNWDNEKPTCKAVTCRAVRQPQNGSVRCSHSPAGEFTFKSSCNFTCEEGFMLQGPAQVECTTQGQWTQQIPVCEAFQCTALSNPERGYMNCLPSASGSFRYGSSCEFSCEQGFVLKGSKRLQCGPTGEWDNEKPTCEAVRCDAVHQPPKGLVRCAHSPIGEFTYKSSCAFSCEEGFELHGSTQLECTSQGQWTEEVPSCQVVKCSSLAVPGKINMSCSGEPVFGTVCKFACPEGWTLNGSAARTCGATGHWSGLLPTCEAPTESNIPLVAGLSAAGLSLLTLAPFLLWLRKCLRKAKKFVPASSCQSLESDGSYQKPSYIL
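Test system: HUVEC; input: 3,000 HUVEC/well; measured by: immunofluorescence imaging; read-out: % PE-positive cells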
A number is an active result; i = inactive; ? = inconclusive; nt = no result shown. A selection: hits, their analogues and other compounds. The true share with any hit is near 2.9%.

SMILES	DENV2 CPE rescue	SIRT5 block	E-sel inducer
C[C@@H]1CCCCO[C@@H](CN(C)C(=O)c2ccccc2)[C@H](C)CN([C@H](C)CO)C(=O)c2cc(NS(=O)(=O)c3ccc(F)cc3)ccc2O1	22	i	i
Cc1noc(C)c1S(=O)(=O)NCc1cccc(Cl)c1	i	i	nt
CC(C)C[C@H]1CN([C@@H](CC(C)C)CN2CCC[C@@H]2CN2C(=S)NC[C@@H]2Cc2ccc(O)cc2)C(=S)N1CCc1ccccc1	i	nt	i
CCC(=O)N1CC(=O)N2[C@H](CO)[C@H](c3ccc(C#CCC(C)C)cc3)[C@@H]2C1	i	15.7	i
CCCCNc1ccc2c(c1)OC[C@@H](CC(C)C)NS2(=O)=O	i	i	i
COc1ccc2c3c([nH]c2c1)[C@H](CO)N(S(C)(=O)=O)CC31CCN(CC2CCOCC2)CC1	i	nt	i
Cn1nc(-c2ccccc2)c(/C=N/O)c1Cl	i	i	nt
O=C(O)CCCC(=O)Nc1ccccc1C(=O)N1CCOCC1	i	28	i
N#CC1CC(c2ccc([N+](=O)[O-])cc2)=NN1c1ccc([N+](=O)[O-])cc1 (configuration not stated)	i	i	i
CCC(=O)c1ccc(OCC(=O)NNC(=O)c2cc(C)oc2C)cc1	i	i	49
Cc1ccc2c(c1)COc1c3ccc(C(=O)NCC4CC4)cc3nn1-2	nt	nt	i
Cc1ccc(Sc2ncccc2C(=O)O)cc1	nt	nt	i
CCn1c(C)cc(C(=O)COC(=O)CNC(=O)c2ccco2)c1C	60.6	nt	i
COc1cccc(-c2cnc3c(c2)C(=O)N([C@@H](C)CO)C[C@H](C)[C@@H](CN(C)C(C)=O)O3)c1	i	i	i
O=C(Nc1ccc(O)cc1)c1ccc2c(c1)C(=O)N(Cc1cccnc1)C2=O	22	i	i
N#CC1=C(N)OC2=C(C(=O)CCC2)C1c1ccoc1 (configuration not stated)	i	i	nt
O=C(C[C@H]1CC[C@H]2[C@@H](COC[C@@H](O)CN2Cc2ccc3c(c2)OCO3)O1)N1CCOCC1	i	i	i
C[C@H](CO)N1C[C@H](C)[C@@H](CN(C)C)Oc2ccc(NC(=O)Nc3ccc(C(F)(F)F)cc3)cc2C1=O	i	i	i
O=C1Nc2ccccc2C(=O)N2[C@H](c3ccccc3)[C@@H]3C(=O)N(Cc4ccccc4)C(=O)[C@@H]3[C@H]12	i	16	i
C[C@@H]1CN([C@@H](C)CO)C(=O)CCCn2nncc2CO[C@@H]1CN(C)CC1CCCCC1	58.9	i	i
CO[C@@H]1CN(C)C(=O)c2ccc(NS(=O)(=O)c3cn(C)cn3)cc2OC[C@@H](C)N(CC2CC2)C[C@H]1C	21	i	i
CS(=O)(=O)N(CC(=O)N1CCOCC1)c1ccccc1	i	i	i
COc1ccc(/C=C/C(=O)OCC(=O)c2ccc[nH]2)cc1	i	i	nt
NC(=O)Cc1ccc(C(=O)c2ccccc2)s1	?	i	nt
O=C(C[C@@H]1C[C@H]2c3cc(NC(=O)c4ccc5c(c4)OCO5)ccc3O[C@H]2[C@H](CO)O1)NC1CCCC1	i	i	i
SMILES	DENV2 CPE rescue	SIRT5 block	E-sel inducer
CCCc1cc(=O)[nH]c(N2CCN(Cc3ccc4c(c3)OCO4)CC2)n1	i	i	i
COc1ccc2cc3c(N)nn(C(=O)C4CCC(C(C)(C)C)CC4)c3nc2c1 (configuration not stated)	i	nt	i
Cc1ccsc1C(=O)N1CCN(c2ccccn2)CC1	i	i	nt
COc1ccc2nc3sc(C(=O)NCCN4CCc5ccccc5C4)cc3cc2c1	i	i	i
O=C(CSC(=S)N1CCCC1)Nc1ccc(Br)cc1Cl	i	i	nt
O=C(C[C@H]1CC[C@@H](NC(=O)c2ccccc2)[C@H](CO)O1)NCCc1ccncc1	i	32	i
COc1cc(CC(=O)OCC(=O)NC2CCCCC2)cc(OC)c1OC	i	i	i
CCNC(=O)[C@@H]1[C@@H](CO)[C@@H]2Cn3c(ccc(C4=CCCC4)c3=O)[C@H]1N2S(=O)(=O)c1cn(C)cn1	i	i	i
COc1cccc(CN2C[C@H]3O[C@H](CNS(=O)(=O)c4cn(C)cn4)CC[C@H]32)c1	i	i	nt
O=C1OCCN1C(=O)[C@H]1[C@H](c2ccc(Cl)cc2)C(c2ccccc2)=NN1c1ccc(Br)cc1	i	i	nt
Cc1cc(C)n(CC(=O)NN)n1	i	i	nt
CCC(=O)Nc1ccc2c(c1)OC[C@H](C)N(CCC(F)(F)F)C[C@@H](C)[C@H](OC)CN(C)C2=O	24.1	i	i
COc1ccc(NC(=O)COC(=O)C2CC(=O)N(Cc3ccc(C)cc3)C2)cc1 (configuration not stated)	i	i	nt
COc1cccc(-c2cnc3c(c2)C(=O)N([C@H](C)CO)C[C@H](C)[C@@H](CN(C)C(C)=O)O3)c1	32	i	i
OC[C@H]1[C@@H](c2ccc(-c3cccc(F)c3)cc2)[C@H]2CN(Cc3cncnc3)CCCCN21	?	i	i
C[C@@H]1CN([C@H](C)CO)C(=O)c2cc(NC(=O)Nc3ccc4c(c3)OCO4)ccc2O[C@@H](C)CCCCO[C@H]1CN(C)S(=O)(=O)c1cccs1	i	18	i
COc1ccc2c3c([nH]c2c1)[C@@H](CO)N(S(C)(=O)=O)CC31CCN(CC2CC2)CC1	i	i	i
COc1ccc(C(=O)Nc2cccnc2Cl)cc1OC	i	i	nt
Cc1c(NC(=S)NC(=O)c2sc3ccccc3c2Cl)cccc1C(=O)O	i	36	i
COc1ccc(NC(=S)/N=C(\N)Nc2nc(C)c3ccc(C)cc3n2)cc1	i	i	i
COc1ccc(CCNC(=O)CSC2=NS(=O)(=O)c3cc(F)ccc3N2)cc1OC	i	i	nt
CCOC(=O)c1c(CS(=O)(=O)c2ccccc2)n(C)c2cc(Br)c(O)c(CN(C)C)c12	i	nt	nt
COc1ccc(NC(=O)N(C)C[C@@H]2Oc3c(NC(=O)Nc4ccccc4)cccc3C(=O)N([C@H](C)CO)C[C@H]2C)cc1	i	i	i
CCCN1C[C@H](C)[C@H](OC)CN(C)C(=O)c2ccc(NC(=O)c3cnccn3)cc2OC[C@@H]1C	i	i	i
NC(=O)C1CCN(C2=C(NS(=O)(=O)c3ccc(Br)cc3)C(=O)c3ccccc3C2=O)CC1	i	i	nt
SMILES	DENV2 CPE rescue	SIRT5 block	E-sel inducer
O=C(Cc1c(F)cccc1Cl)Nc1cccc(S(=O)(=O)NC2=NCCCCC2)c1	i	i	i
CC(CCc1ccccc1)NC(=O)c1nnc(Cc2ccc(F)cc2)o1 (configuration not stated)	i	nt	i
CCCN(C)C[C@H]1Oc2ncc(C#CC3(O)CCCC3)cc2C(=O)N([C@H](C)CO)C[C@H]1C	26.8	i	i
CN(C)CC#Cc1ccc([C@@H]2[C@@H](CO)N3C(=O)CN(C(=O)c4cccc(F)c4)C[C@@H]23)cc1	i	21.7	i
O=C(CCc1ccccc1)N1CCN(CCO)CC1	i	nt	i
COC(=O)[C@]1(Cc2ccccc2)N[C@H](CN(C)C(=O)Nc2ccc(Cl)cc2)[C@@H]2C(=O)N(C)C(=O)[C@@H]21	i	nt	i
CO[C@@H]1CN(C)C(=O)c2cc(NC(=O)c3ccc4c(c3)OCO4)ccc2OC[C@@H](C)N(CCC(F)(F)F)C[C@@H]1C	35.6	nt	i
CCOc1ccc(N2CC(C(=O)N3CC(C)OC(C)C3)CC2=O)cc1 (configuration not stated)	i	i	nt
Cc1sc(N)nc1-c1ccc2c(c1)OCCO2	i	i	nt

High-throughput results from PubChem BioAssay.
